Screening data deposited in PubChem by Broad Institute.
KDM4C inh – KDM4C (human) demethylase inhibition. Q9H3R0. inhibition, % at 12.5 µM. GST-KDM4C 2-372, H3K9me3 peptide, LANCE TR-FRET. actives 0.15% (n = 96,000). AID 720574;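 active = mean replicate inhibition above about 25%, with at least 55% of replicates also reaching it, limit read from the data, passing the limit was not always enough; inconclusive = only one of those two conditions met; inactive = neither condition met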
Target sequence (Q9H3R0 2-372 limits assumed): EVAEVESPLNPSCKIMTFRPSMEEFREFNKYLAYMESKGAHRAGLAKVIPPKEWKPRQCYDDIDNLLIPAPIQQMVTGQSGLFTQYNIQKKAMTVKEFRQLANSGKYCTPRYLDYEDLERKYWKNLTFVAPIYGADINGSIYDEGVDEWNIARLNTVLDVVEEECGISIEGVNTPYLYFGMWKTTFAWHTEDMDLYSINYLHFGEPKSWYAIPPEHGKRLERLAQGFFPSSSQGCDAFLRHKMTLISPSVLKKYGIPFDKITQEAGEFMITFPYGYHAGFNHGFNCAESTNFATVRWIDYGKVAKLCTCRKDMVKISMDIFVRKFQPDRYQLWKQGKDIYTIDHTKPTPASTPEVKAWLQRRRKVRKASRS
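Material: GST-tagged GASC-1 (JMJD2C) catalytic fragment, aa 2-372. Input: enzyme final amount 10 nM. Medium: HEPES buffer, pH 7.5, plus ascorbate. Reagent: H3K9me3 peptide substrate, Fe(II), 2-oxoglutarate. Doses: single dose. Times: reaction 30 min RT, detection step 1 h RT. Measured by: LANCE TR-FRET. Evaluation: Fall in 671/618 emission ratio as inhibition.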
IDH1 mut inh – blocks human IDH1 R132H reductase activity; O75874; diaphorase/resazurin fluorescence, 60 min; inhibition, % at 10 µM; actives 0.18% (n = 70,000); in the data active = inhibition above about 34%; inconclusive = no clear call, values can overlap the other calls; inactive = below about 11%
T cruzi growth-1 – T. cruzi proliferation inhibition | T. cruzi beta-gal in NIH3T3, GalScreen luminescence, 90 h | inhibition, % at 8.34 µM | actives 5.9% (n = 77,000) | AID 624255;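 active = mean inhibition above about 93%, with at least 55% of replicates each passing it, limit read from the data, passing the limit was not always enough; inconclusive = only one of those two conditions holds; inactive = neither condition holds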
T cruzi growth-2 – inhibitors of T. cruzi proliferation | T. cruzi beta-gal in NIH3T3, GalScreen luminescence, 90 h | inhibition, % at 8.35 µM | actives 72% (n = 5,600) | shares compounds with T cruzi growth-1;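 active = mean replicate inhibition above about 95% and at least 55% of replicates individually reaching it, limit read from the data; inconclusive = only one of the two criteria is met; inactive = neither criterion is met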
T cruzi growth-3 – Trypanosoma cruzi proliferation inhibition | shares compounds with T cruzi growth-1 | T. cruzi beta-gal in NIH3T3, GalScreen luminescence, 90 h | inhibition, % at 2.09 µM | actives 21% (n = 5,600) | AID 651740;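 active = mean inhibition above about 95%, with at least 55% of replicates also reaching it, limit read from the data; inconclusive = meets just one of the two conditions; inactive = meets neither condition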
NIH3T3 tox – NIH/3T3 (mouse) viability loss. cytotoxicity (signal decrease), % at 8.35 µM. shares compounds with T cruzi growth-1. actives 14% (n = 5,600). NIH/3T3 viability, CellTiter-Glo ATP luminescence, 90 h. AID 651742;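 active = mean signal decrease across replicates above about 35% based on untreated-well scatter, with enough replicates individually passing, limit read from the data; inconclusive = no rule stated though some were filed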
NIH3T3 tox 2 – kills mouse NIH/3T3 fibroblasts | actives 56% (n = 5,600) | shares compounds with T cruzi growth-1 | inhibition, % at 24.9 µM | NIH/3T3 viability, CellTiter-Glo ATP luminescence, 90 h | AID 651744;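 active = mean loss of cell viability signal at or above a set limit, and enough replicates individually reaching it; inconclusive = meets only the mean limit or only the replicate share; inactive = meets neither condition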
Each line names hits and unclear results; the compound was inactive in the other large screens (follow-up assays come after a bar, where shown). Only a selection was taken, and hits are over-represented in it overall.

CN1c2ccc(-c3ccc(F)cc3)cc2[C@H]2[C@H](CCN2C(=O)C2CCOCC2)[C@H]1CO	none (no result: IDH1 mut inh)
O=C(Nc1ccccc1C(=O)OCc1ccc([N+](=O)[O-])cc1)c1ccco1	none (no result: KDM4C inh, T cruzi growth-1)
CC(C)NC(=O)N(C)C[C@H]1Oc2ncc(C#Cc3ccccc3F)cc2C(=O)N([C@H](C)CO)C[C@H]1C	none
COc1ccc(NC(=O)C(=O)NCC(=O)Nc2ccccc2OC)cc1	none (no result: KDM4C inh, T cruzi growth-1)
C[C@@H]1CCCCO[C@@H](CN(C)S(=O)(=O)c2ccc(Cl)cc2)[C@@H](C)CN([C@@H](C)CO)C(=O)c2cc(NS(=O)(=O)c3cccs3)ccc2O1	none (no result: IDH1 mut inh)
C[C@H]1CN([C@@H](C)CO)S(=O)(=O)c2ccc(C3=CCCCC3)cc2O[C@H]1CN(C)C(=O)c1ccc(F)cc1	none
COc1cccc(NC(=O)N2[C@H](CO)[C@@H](c3ccccc3)[C@H]2CNC(C)C)c1	T cruzi growth-1 104 (no result: IDH1 mut inh) | T cruzi growth-2 inactive | T cruzi growth-3 inactive | NIH3T3 tox inactive | NIH3T3 tox 2 inactive
C[C@@H]1CCCCO[C@H](CN(C)S(=O)(=O)c2cccs2)[C@H](C)CN([C@H](C)CO)C(=O)c2cc(NS(=O)(=O)c3ccc(Cl)cc3)ccc2O1	T cruzi growth-1 99 (no result: IDH1 mut inh) | T cruzi growth-2 102 | T cruzi growth-3 114 | NIH3T3 tox inactive | NIH3T3 tox 2 inactive
C[C@H](CO)N1C[C@H](C)[C@@H](CN(C)C(=O)C2CCCCC2)OCCCC[C@H](C)Oc2ccc(NC(=O)Nc3ccc4c(c3)OCO4)cc2C1=O	T cruzi growth-1 111.0 | T cruzi growth-2 inactive | T cruzi growth-3 inactive | NIH3T3 tox inactive | NIH3T3 tox 2 inactive
COc1ccc(CNC(=O)c2cc3c(c(-c4cccc(-c5ccc(C#N)cc5)c4)n2)[C@@H](CCO)N([S@](=O)C(C)(C)C)C3)cc1	T cruzi growth-1 98 | T cruzi growth-2 111 | T cruzi growth-3 107 | NIH3T3 tox inactive | NIH3T3 tox 2 38
C[C@@H]1CCCCO[C@H](CN(C)C(=O)C2CCCCC2)[C@@H](C)CN([C@@H](C)CO)C(=O)c2cc(NC(=O)Nc3ccc(C(F)(F)F)cc3)ccc2O1	T cruzi growth-1 120.5 | T cruzi growth-2 97.8 | T cruzi growth-3 106.2 | NIH3T3 tox inactive | NIH3T3 tox 2 inactive
COc1cccc(CNC(=O)[C@@H]2[C@@H](CO)[C@@H]3Cn4c(cccc4=O)[C@H]2N3C(=O)C2CCC2)c1	none (no result: IDH1 mut inh)
COc1ccc(S(=O)(=O)Nc2ccc3c(c2)CC(=O)N([C@H](C)CO)C[C@H](C)[C@@H](CN(C)Cc2ccccc2)O3)cc1	T cruzi growth-1 99.5 | T cruzi growth-2 103.6 | T cruzi growth-3 inactive | NIH3T3 tox inactive | NIH3T3 tox 2 inactive
C[C@H]1CN([C@@H](C)CO)C(=O)c2cc(NC(=O)Nc3ccc(C(F)(F)F)cc3)ccc2O[C@@H]1CN(C)Cc1ccccc1	none
COc1ccc(S(=O)(=O)Nc2cccc3c2O[C@H](CN(C)Cc2ccc(C(=O)O)cc2)[C@H](C)CN([C@@H](C)CO)C3=O)cc1	T cruzi growth-1 inconclusive | T cruzi growth-2 inactive | T cruzi growth-3 inactive | NIH3T3 tox inactive | NIH3T3 tox 2 inactive
C[C@@H]1CCCCO[C@H](CN(C)C(=O)C2CCCCC2)[C@@H](C)CN([C@H](C)CO)C(=O)c2cc(NC(=O)Nc3ccc(C(F)(F)F)cc3)ccc2O1	T cruzi growth-1 120.4 | T cruzi growth-2 105.3 | T cruzi growth-3 inactive | NIH3T3 tox inactive | NIH3T3 tox 2 inconclusive
O=C(CN1CCOCC1)N1CCCCN2[C@H](CO)[C@@H](c3ccc(C#Cc4ccccc4)cc3)[C@@H]2C1	none (no result: IDH1 mut inh)
O=C(CCCN1C(=O)c2ccccc2C1=O)Nc1cc(Cl)cc(Cl)c1	none (no result: KDM4C inh, T cruzi growth-1)
Cc1nn(CC(O)COc2ccc3cc(Br)ccc3c2)c(C)c1Cl (stereo unspecified)	none (no result: KDM4C inh, T cruzi growth-1)
COc1cccc(NC(=O)N2[C@@H](CO)[C@@H](c3ccccc3)[C@@H]2CNCC(C)C)c1	none (no result: IDH1 mut inh)
C[C@@H]1CN([C@H](C)CO)S(=O)(=O)c2ccc(-c3ccccc3)cc2O[C@H]1CN(C)Cc1cccc(F)c1	T cruzi growth-1 118.4 (no result: IDH1 mut inh) | T cruzi growth-2 100.9 | T cruzi growth-3 104.2 | NIH3T3 tox 116.6 | NIH3T3 tox 2 103.4
CC(=O)N1CCN(c2ccc(OCC3COC(Cn4ccnc4)(c4ccc(Cl)cc4Cl)O3)cc2)CC1 (stereo unspecified)	none (no result: KDM4C inh, T cruzi growth-1)
CN(C)C(=O)c1ccc(-c2ccc([C@H]3[C@@H](CO)N4CCCCN(C(=O)C5CCCC5)C[C@@H]34)cc2)cc1	T cruzi growth-1 inconclusive (no result: KDM4C inh, IDH1 mut inh) | T cruzi growth-2 110 | T cruzi growth-3 inactive | NIH3T3 tox inactive | NIH3T3 tox 2 inactive
C[C@@H]1CN([C@H](C)CO)C(=O)c2cc(NC(=O)Nc3ccccc3)ccc2O[C@@H](C)CCCCO[C@H]1CN(C)S(=O)(=O)c1ccccc1	none
Cc1ccc(NC(=O)CC2NC3CCCCC3NC2=O)cc1Cl (stereo unspecified)	none (no result: KDM4C inh, T cruzi growth-1)
Cc1cc(C)c(NC(=O)CN(c2ccc(Oc3ccccc3)cc2)S(C)(=O)=O)c(C)c1	none (no result: KDM4C inh, T cruzi growth-1)
CC(C)CC#Cc1ccc2c(c1)O[C@@H](CN(C)C(=O)c1ccncc1)[C@@H](C)CN([C@@H](C)CO)S2(=O)=O	T cruzi growth-1 107 | T cruzi growth-2 inconclusive | T cruzi growth-3 inactive | NIH3T3 tox inactive | NIH3T3 tox 2 62
O=C(COc1ccccc1)NC(=S)Nc1cc(-c2nc3ccccc3o2)ccc1Cl	none (no result: KDM4C inh, T cruzi growth-1)
C/C=C/c1ccc([C@@H]2[C@@H](CN(CC)C(=O)CC)N(C(=O)C3CCC3)[C@H]2CO)cc1	none (no result: IDH1 mut inh)
Cc1ccc(S(=O)(=O)Nc2ccc3c(c2)C(=O)N([C@H](C)CO)C[C@H](C)[C@H](CN(C)C(=O)Nc2ccc(C(F)(F)F)cc2)OCCCC[C@@H](C)O3)cc1	T cruzi growth-1 103.3 | T cruzi growth-2 104.4 | T cruzi growth-3 inactive | NIH3T3 tox 40.0 | NIH3T3 tox 2 47.9
N#Cc1ccc(-c2ccc([C@@H]3[C@H](CO)N4CCCCN(S(=O)(=O)c5ccccc5)C[C@@H]34)cc2)cc1	T cruzi growth-1 inconclusive (no result: IDH1 mut inh) | T cruzi growth-2 inactive | T cruzi growth-3 inactive | NIH3T3 tox inactive | NIH3T3 tox 2 44
COc1ccc(CNC(=O)c2cc3c(c(-c4cccc(-c5cccc(C#N)c5)c4)n2)[C@@H](CCO)N([S@](=O)C(C)(C)C)C3)cc1	T cruzi growth-1 inconclusive | T cruzi growth-2 107 | T cruzi growth-3 100 | NIH3T3 tox inactive | NIH3T3 tox 2 45
N#C[C@@H]1[C@H](c2ccc(C3=CCCCC3)cc2)[C@H](CO)N1C(=O)c1cccc(F)c1	T cruzi growth-1 inconclusive (no result: IDH1 mut inh) | T cruzi growth-2 107.3 | T cruzi growth-3 inactive | NIH3T3 tox inactive | NIH3T3 tox 2 24.3
